# Experiments:
# Clostridium tetani = assay: Antibacterial activity against Clostridium tetani MTCC 449 after 24 hrs by broth microdilution method; assay type: functional; settings: MTCC 449, 24 h
# Bacillus subtilis = assay: Antibacterial activity against Bacillus subtilis MTCC 441 after 24 hrs by broth microdilution method; assay type: functional; settings: MTCC 441, 24 h
# Salmonella typhi = assay: Antibacterial activity against Salmonella typhi MTCC 98 after 24 hrs by broth microdilution method; assay type: functional, Salmonella enterica subsp. enterica serovar Typhi; settings: Salmonella enterica, MTCC 98, 24 h
# [1] = Antioxidant activity assessed as ascorbic acid equivalent ferric ion reducing activity per 100 gram at 200 ug/ml by FRAP assay; assay type: functional
# Streptococcus pneumoniae = assay: Antibacterial activity against Streptococcus pneumoniae MTCC 1936 after 24 hrs by broth microdilution method; assay type: functional; settings: MTCC 1936, 24 h
# Aspergillus fumigatus = assay: Antifungal activity against Aspergillus fumigatus MTCC 3008 after 48 hrs by broth microdilution method; assay type: functional; settings: MTCC 3008, 48 h
# Escherichia coli = assay: Antibacterial activity against Escherichia coli MTCC 443 after 24 hrs by broth microdilution method; assay type: functional; settings: MTCC 443, 24 h
# Vibrio cholerae = assay: Antibacterial activity against Vibrio cholerae MTCC 3906 after 24 hrs by broth microdilution method; assay type: functional; settings: MTCC 3906, 24 h
# Candida albicans = assay: Antifungal activity against Candida albicans MTCC 227 after 48 hrs by broth microdilution method; assay type: functional; settings: MTCC 227, 48 h
# [2] = test system: Mycobacterium tuberculosis; assay: Antimycobacterial activity against Mycobacterium tuberculosis H37Rv at 250 ug/ml; assay type: functional
# Method in brief: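 M. tuberculosis H37Rv tested on L.J. (Löwenstein–Jensen) medium.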
SMILES,MIC (Clostridium tetani) [µg/mL],MIC (Bacillus subtilis) [µg/mL],MIC (Salmonella typhi) [µg/mL],Activity [1] [mmol],MIC (Streptococcus pneumoniae) [µg/mL],MIC (Aspergillus fumigatus) [µg/mL],MIC (Escherichia coli) [µg/mL],MIC (Vibrio cholerae) [µg/mL],MIC (Candida albicans) [µg/mL],inhibition at 250 µg/mL [2] [%]
Cc1nn(-c2ccccc2)c2c1[C@@H]1c3cc4cccc(C)c4nc3SC[C@@H]1CO2,200,100,200,160,250,250,250,250,1000,38
Cc1nn(-c2ccccc2)c2c1[C@@H]1c3cc4ccccc4nc3SC[C@@H]1CO2,62.5,200,125,126,200,500,100,100,500,87
Cc1cccc2cc3c(nc12)SC[C@@H]1COc2c(c(-c4ccccc4)nn2-c2ccccc2)[C@H]31,125,200,125,101,200,> 1000,100,200,> 1000,9
Cc1nn(-c2cc(Cl)ccc2Cl)c2c1[C@@H]1c3cc4cccc(C)c4nc3SC[C@@H]1CO2,100,100,200,129,250,1000,62.5,100,1000,49
Cc1nn(-c2cccc(Cl)c2)c2c1[C@@H]1c3cc4cccc(C)c4nc3SC[C@@H]1CO2,200,250,500,125,250,200,250,200,1000,82
Cc1nn(-c2ccc(Cl)c(Cl)c2)c2c1[C@@H]1c3c(ccc4c(C)cc(=O)oc34)OC[C@@H]1C(C)(C)O2,250,250,250,150,250,500,200,125,200,70
Cc1cc(=O)oc2c3c(ccc12)OC[C@@H]1COc2c(c(-c4ccccc4)nn2-c2ccccc2)[C@H]31,100,125,125,163,100,500,62.5,100,500,68
Cc1nn(-c2ccccc2Cl)c2c1[C@@H]1c3cc4ccccc4nc3SC[C@@H]1CO2,250,125,250,90.9,100,> 1000,250,250,1000,52
"Cc1nn(-c2cccc(Cl)c2)c2c1[C@@H]1c3cc4cccc(C)c4nc3SC[C@@H]1C(C)(C)O2 (single isomer, unassigned)",1000,200,250,18.2,100,500,150,100,500,91
Cc1nn(-c2cccc(Cl)c2)c2c1[C@@H]1c3c(ccc4c(C)cc(=O)oc34)OC[C@@H]1CO2,62.5,200,200,158,62.5,250,100,250,1000,19
"Cc1nn(-c2ccccc2)c2c1[C@@H]1c3cc4cccc(C)c4nc3SC[C@@H]1C(C)(C)O2 (single isomer, unassigned)",100,250,100,83.5,100,1000,200,125,> 1000,49

# Reference: ChEMBL document CHEMBL2331438, “An efficient domino reaction in ionic liquid: synthesis and biological evaluation of some pyrano- and thiopyrano-fused heterocycles” (2013)
